# Screens (PubChem)
# The list is not random: actives were taken first. Their share in the collection is about 4.1%.
# KCNQ1 block: blocks the human KCNQ1 potassium channel | actives 1.3% (n = 310,000) | B-score at 10 µM | CHO-K1 KCNQ1, FluxOR thallium flux fluorescence; active compounds read high | AID 2642;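 active = compounds whose thallium flux B-score, printed positive for inhibition, exceeds three library SD while starting fluorescence stays within three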;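 also: channel opened by potassium depolarization with thallium stimulus after 20 min compound exposure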
# hERG protect: hERG (human) protection from proarrhythmic block | AID 1511 | CHO-hERG, FluxOR thallium flux, dofetilide IC70 present | Q12809 | actives 0.51% (n = 310,000) | activation (rescue from dofetilide block), less the hit threshold, % at 10 µM;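 active = activation above the mean of controls blocked by dofetilide plus 5 SD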;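 also: thallium influx through hERG after potassium depolarization seen as dye fluorescence rise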
# Target sequence (Q12809 whole entry, looked up): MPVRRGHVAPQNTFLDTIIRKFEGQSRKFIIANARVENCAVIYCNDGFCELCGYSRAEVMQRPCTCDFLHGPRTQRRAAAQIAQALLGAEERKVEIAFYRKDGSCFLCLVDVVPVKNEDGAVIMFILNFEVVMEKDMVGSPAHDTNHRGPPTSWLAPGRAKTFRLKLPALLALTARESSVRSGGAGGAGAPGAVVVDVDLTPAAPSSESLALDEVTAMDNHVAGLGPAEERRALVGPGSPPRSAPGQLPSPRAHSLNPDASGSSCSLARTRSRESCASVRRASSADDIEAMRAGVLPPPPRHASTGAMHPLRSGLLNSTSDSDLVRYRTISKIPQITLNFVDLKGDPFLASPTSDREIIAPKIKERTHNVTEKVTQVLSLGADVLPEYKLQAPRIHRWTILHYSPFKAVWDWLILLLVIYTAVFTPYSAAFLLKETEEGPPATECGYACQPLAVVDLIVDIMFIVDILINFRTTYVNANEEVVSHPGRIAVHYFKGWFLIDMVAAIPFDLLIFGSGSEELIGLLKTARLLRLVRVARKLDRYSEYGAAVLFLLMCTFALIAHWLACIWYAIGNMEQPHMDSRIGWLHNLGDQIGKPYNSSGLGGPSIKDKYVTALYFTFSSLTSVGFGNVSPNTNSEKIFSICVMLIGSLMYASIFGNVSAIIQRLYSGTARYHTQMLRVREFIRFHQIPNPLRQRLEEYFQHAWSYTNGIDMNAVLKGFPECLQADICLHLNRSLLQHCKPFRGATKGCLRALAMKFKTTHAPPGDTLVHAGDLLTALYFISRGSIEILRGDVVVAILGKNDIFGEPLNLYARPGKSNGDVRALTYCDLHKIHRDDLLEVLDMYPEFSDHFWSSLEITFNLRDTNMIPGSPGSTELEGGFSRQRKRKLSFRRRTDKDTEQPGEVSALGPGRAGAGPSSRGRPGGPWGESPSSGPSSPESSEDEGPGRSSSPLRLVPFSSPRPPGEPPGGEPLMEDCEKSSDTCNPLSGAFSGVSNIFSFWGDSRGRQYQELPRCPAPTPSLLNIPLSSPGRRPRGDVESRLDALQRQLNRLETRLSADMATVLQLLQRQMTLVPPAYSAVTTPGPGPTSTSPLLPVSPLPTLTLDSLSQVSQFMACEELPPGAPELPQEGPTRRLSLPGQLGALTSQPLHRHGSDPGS
# KCNK3 block: human KCNK3 channel inhibition, primary screen | O14649 | CHO-KCNK3 thallium flux, FluxOR fluorescence; active compounds read low | B-score at 10 µM | actives 0.84% (n = 340,000);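 active = B-score under library mean minus 4 SD, starting fluorescence ratio at most library mean plus 5 SD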;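 also: more negative B-score means stronger inhibition of thallium flux through KCNK3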
# KCNK9 inh: human KCNK9 channel inhibition | HEK293 KCNK9, FluxOR thallium flux fluorescence; active compounds read low | B-score at 10 µM | actives 1.2% (n = 310,000);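 active = ratio B-score over 3 SD below the library mean, with starting fluorescence within 5 SD of its mean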;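 also: negative B-score means less thallium flux so channel inhibition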
# KCC2 mod: KCC2 (human) Cl- transport modulation; KCC2 cells, thallium flux FluoZin-2 fluorescence; B-score of Tl+ flux slope (higher = more flux/activation; lower = inhibition) at 10 µM; Q9H2X9; actives 2.2% (n = 190,000);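 active = thallium flux slope and its plate-corrected score both differing from the plate sample mean at a set confidence after two filtering rounds, in either direction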;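 also: slope of fluorescence scaled to starting intensity during 10 to 20 s after thallium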
# KCNQ1 pot: potentiates or activates the human KCNQ1 potassium channel. B-score at 10 µM. P51787. actives 0.35% (n = 310,000). CHO-K1 KCNQ1, thallium flux FluxOR fluorescence; active compounds read high;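 active = fluorescence ratio B-score, a plate-corrected score, at least three library SD, with initial intensity B-score within 5 SD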
#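 Material: CHO-K1 cells stably expressing KCNQ1. Medium: assay buffer for compound exposure, DMSO matched across wells. Reagent: K+/Tl+ depolarizing stimulus. Compound dosing: single-concentration screen. Times: 37 °C overnight plating, 90-min dark dye load, 20-min compound pretreatment. Technique: FluxOR Tl+ flux fluorescence.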
# KCNK9 block conf: human KCNK9 inhibitor confirmation; shares compounds with KCNK9 inh; HEK293 KCNK9 cells, FluxOR thallium flux fluorescence; inhibition, % at 10 µM; actives 43% (n = 4,900);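 active = thallium signal inhibited by more than 5 SD of the compound-free buffer control wells, on both duplicate plates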;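 also: 0% = assay buffer control wells without compound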
# Kir21 sel: selectivity of KCNK9 modulators against mouse Kir2.1; shares compounds with KCNK9 inh; Kir2.1 cells, FluxOR thallium flux fluorescence; inhibition, % at 10 µM; actives 4% (n = 4,900);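 active = thallium signal drop more than 5 SD beyond the mean of the no-compound control wells, seen in both duplicate plates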;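 also: signal is fluorescence rise after thallium addition divided by baseline fluorescence; plate controls were assay buffer only for no effect and full block by chlorpromazine control for full effect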
# HEK293 Tl ctr: second check of KCNK9 modulator effects in non-induced HEK293 cells; shares compounds with KCNK9 inh; FluxOR thallium flux; inhibition, % at 10 µM; actives 40% (n = 4,900);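 active = thallium signal drop beyond 5 SD of the untreated control mean, on both duplicate plates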;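 also: plate controls were buffer only IC0 wells for no effect and SID17386958 at its maximal inhibitory level for full effect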
# An asterisk follows results filed as active; i = inactive; x = not tested or not shown.
SMILES,KCNQ1 block,hERG protect,KCNK3 block,KCNK9 inh,KCC2 mod,KCNQ1 pot,KCNK9 block conf,Kir21 sel,HEK293 Tl ctr
Cc1ccc(NC(=O)C(=O)NCC2CCCN2S(=O)(=O)c2cccs2)c(C)c1 (centres undefined),i,-14,i,i,x,i,x,x,x
CC(C)C(NS(=O)(=O)c1cccc(C(F)(F)F)c1)C(=O)NCc1cccs1 (centres undefined),x,x,i,x,x,x,x,x,x
COC(=O)C(C)NC(=O)C12CC3CC(C1)CC(c1ccc(C)cc1)(C3)C2 (centres undefined),i,-4,i,i,x,i,i,i,i
Cc1ccc(C(=O)N2CCCC(C(F)(F)F)C2)cc1S(=O)(=O)N1CCCCC1 (centres undefined),i,-8,i,i,x,i,x,x,x
Cc1ccc(-c2cc(C(=O)Nc3ccc(S(=O)(=O)Nc4onc(C)c4C)cc3)c3ccccc3n2)cc1,i,-26,i,i,0.0028,i,i,i,i
CCCCOc1ccc(/C=N/NC(=S)Nc2cc(C)ccc2C)cc1,i,-9,i,i,-0.074,i,x,x,x
O=c1cc(CSc2ccc(Cl)cc2)nc(-c2ccccn2)[nH]1,i,-5,i,i,x,i,x,x,x
COc1ccc(NC(C)=O)cc1S(=O)(=O)N1CCn2cccc2C1C (centres undefined),x,x,i,x,x,x,x,x,x
CC(C)(C)OC(=O)N[C@@H](Cc1ccccc1)c1nnc(S(=O)(=O)Cc2ccccc2)o1,x,x,x,x,-1.1,x,x,x,x
CCn1c(N2CCN(S(=O)(=O)c3ccc(Cl)cc3)CC2)nc2ccccc21,i,5.8*,i,i,-1.4,i,i,i,i
Cc1ccc(C(C)NC(=O)c2cc3cc(Br)ccc3oc2=N)cc1 (centres undefined),7*,-22,i,i,x,i,i,i,i
COC(=O)C1=C(N)Oc2cc(C)n(CC3CCCO3)c(=O)c2C1c1ccc(Cl)c(Cl)c1 (centres undefined),i,-13,i,-9.1*,-1.9,i,35%*,i,52%*
CC1CCC2(CC1)NC(=O)N(NC(=O)c1cccc(N(C)C)c1)C2=O (centres undefined),x,x,i,x,x,x,x,x,x
COc1ccc(C(=O)C2CCCN(C(=O)c3cccc(Cn4cccn4)c3)C2)cc1F (centres undefined),i,-15,i,i,x,i,i,i,i
Fc1ccccc1N1CCN(Cc2cc(-c3ccccc3)on2)CC1,i,-5,i,i,x,i,i,i,i
Oc1ccc(/C=N/NC(=S)NC2CC3CCC2C3)cc1 (centres undefined),i,-4,i,i,0.44,i,x,x,x
O=S(=O)(NCc1ccccc1)c1cccc(S(=O)(=O)N2CCOCC2)c1,i,-16,i,i,x,i,x,x,x
S=C(Nc1ccccc1)N1CCOCC1,i,-6,i,i,1.5,i,x,x,x
S=C(Nc1ccccc1)N1CCn2cccc2C1c1cccnc1 (centres undefined),i,-11,i,i,0.37,i,x,x,x
O=C(N/N=C/c1ccccc1)c1[nH]c2ccc(Br)cc2c1-c1ccccc1,i,-7,i,i,1.2,i,x,x,x
C=CCNC(=O)c1c(CSc2ccccc2)noc1C(=O)NCc1ccccc1,x,x,i,x,-1.1,x,x,x,x
CC(=O)c1ccc(NC(=O)C(C)O/N=C(\N)c2ccccc2)cc1 (centres undefined),x,x,i,x,x,x,x,x,x
CCOc1ccc(N(C)Cc2cc(=O)oc3ccc(OCC)cc23)cc1,i,-4,i,-11*,x,i,42%*,i,32%*
Cc1cc2c(cc1C)N(C(=O)CSC1=NCCS1)C(C)(C)c1ssc(=S)c1-2,i,-10,i,-8.6*,x,i,50%*,i,31%*
